# NRP1-CendR mod: alters CendR peptide binding to human NRP-1; inhibition, % at 25 µM; FAM-RPARPAR peptide binding to NRP-1, fluorescence polarization; AID 602438; 360,000 tested, 0.85% active;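 active = inhibition or corrected inhibition above about 18%, plus a signal ratio from 0.5 to 1.5, limit read from the data, passing the limit was not always enough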
# PLC-gamma1 inh: PLC-gamma1 (human) inhibition, primary screen; P19174; purified PLC-gamma1, fluorogenic substrate, fluorescence; inhibition, % at 12.2 µM; 370,000 tested, 0.84% active; AID 720700; in the data active = inhibition above about 9.5%
# proKLK7 act: activators of human kallikrein-7 zymogen | purified proKLK7, EDANS-DABCYL substrate fluorescence; 100% is mature enzyme control, 0% vehicle | activation, % at 7 µM | 370,000 tested, 0.9% active | AID 652039;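 active = activation above the mean of all tested compounds plus 3 SD, computed per campaign excluding outliers beyond control limits, cut at about 13% in these data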
# DDE Tn7 FP inh: DD(E)-Tn7 binding inhibition, primary FP screen | 370,000 tested, 0.13% active | FP displacement of FITC-Tn7 peptide from fibrin DD(E); 0% = median of compound wells per plate | P02675 | inhibition, % at 8.3 µM;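 active = inhibition above the mean of compounds falling within the control limits plus 3 SD of them, cut at about 14% in these data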;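 also: 0% = plate median of compound wells and 100% = 10 µM Aha-Tn7 peptide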
# Target sequence (P02675 whole entry, looked up): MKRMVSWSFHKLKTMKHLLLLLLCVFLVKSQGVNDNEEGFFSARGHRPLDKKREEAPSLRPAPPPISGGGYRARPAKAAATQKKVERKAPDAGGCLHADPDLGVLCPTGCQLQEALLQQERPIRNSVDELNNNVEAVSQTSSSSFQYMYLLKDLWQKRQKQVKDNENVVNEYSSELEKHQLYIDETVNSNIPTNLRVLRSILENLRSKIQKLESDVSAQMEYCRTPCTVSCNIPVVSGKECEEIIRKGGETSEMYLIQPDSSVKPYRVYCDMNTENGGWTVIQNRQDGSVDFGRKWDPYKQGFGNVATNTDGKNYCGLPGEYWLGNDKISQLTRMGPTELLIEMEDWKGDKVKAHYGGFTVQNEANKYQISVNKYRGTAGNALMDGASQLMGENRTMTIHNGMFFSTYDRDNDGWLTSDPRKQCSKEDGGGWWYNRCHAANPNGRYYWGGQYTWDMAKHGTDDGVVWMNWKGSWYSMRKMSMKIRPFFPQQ
#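 Measure: % inhibition scaled between sample-field median and high-control FP; Test system: human fibrin DD(E); Quantity: 2 µM final DD(E) protein; Doses: one dose, 8.3 µM nominal; Schedule: compound with protein 10 min, then 3 h after probe, room temperature; Detection: fluorescence polarization; Medium: Tris buffer with calcium and detergent, pH 7.8.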
# Tn6 DDE FP: DD(E)-Tn6 binding inhibition, primary FP screen | P02675 | Fibrin DD(E) TRITC-Tn6 fluorescence polarization displacement | inhibition, % at 8.3 µM | 370,000 tested, 0.21% active;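 active = inhibition above a per-campaign cutoff: mean of compounds within control limits plus 3 SD, cut at about 15% in these data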;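 also: 0% = median of all compound wells on the plate and 100% = blocking peptide control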
# PLCb3 inh: inhibitors of human phospholipase C beta3. Q01970. Purified PLC-beta3, fluorogenic substrate, fluorescence. inhibition, % at 12.2 µM. 370,000 tested, 0.18% active. AID 720704;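 also: 0% = median of compound wells on plate and 100% = full blocker control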
# PLCgamma1 ctr: inhibits human PLC-gamma1 in PLC-beta3 counter-screen. shares compounds with PLC-gamma1 inh. purified PLC-gamma1, fluorogenic substrate, fluorescence. inhibition, % at 12.3 µM. 3,300 tested, 3.1% active. AID 743258; in the data active = inhibition above about 9.5%
# PLCbeta3 conf: confirmation of human PLC-beta3 inhibitors | inhibition, % at 12.3 µM | 3,300 tested, 1% active | shares compounds with PLC-gamma1 inh | purified PLC-beta3, fluorogenic substrate fluorescence
# Starred values were filed as active, the others as inactive; · = not tested or not shown. Hits are enriched below; roughly 3% of the tested compounds scored in any of these assays. Rule as the data show it, unless noted: active = inhibition above about 11%; inactive = the rest.
SMILES,NRP1-CendR mod,PLC-gamma1 inh,proKLK7 act,DDE Tn7 FP inh,Tn6 DDE FP,PLCb3 inh,PLCgamma1 ctr,PLCbeta3 conf
Cc1ccc(C(=O)NC(C)CCc2ccccc2)cc1[N+](=O)[O-] (configuration not stated),2.2,12.7*,-0.6,-1.6,-6.8,2.9,-2.4,-2.5
Cn1c(=O)c2c(nc(NCc3cccnc3)n2Cc2cccc(C(F)(F)F)c2)n(C)c1=O,4.2,12.0*,-0.3,-6.5,5.7,5.9,-2.0,1.6
Cc1ccc(Nc2ncnc(N)n2)cc1C,15.1,10.2*,0.3,-3.6,6.7,5.5,-6.3,0.8
Cc1cc(N2CCN(c3ccccc3)CC2)nc2ccccc12,-3.3,-15.1,0.7,-0.8,4.7,-18.3,·,·
Cc1ccc2nc(C3CCN(C(=O)NCc4ccccc4)CC3)[nH]c2c1,1.7,10.1*,-0.7,0.8,-9.0,3.5,1.4,-3.5
O=C(NCCOc1ccccc1)c1ccc2c(c1)OCO2,1.3,12.9*,-0.3,-3.5,-4.8,3.5,0.5,-3.2
C=CC[C@@H]1NN2C(=O)[C@@H](CCCC)[C@@H]3c4cc5ccccc5cc4C=NN3[C@@H]2c2cc3ccccc3cc21,·,-8.2,-6.7,-3.8,-7.2,-10.7,·,·
NS(=O)(=O)c1ccc2nc(NC(=O)c3ccc4ncsc4c3)sc2c1,6.9,·,·,·,·,·,·,·
O=C1CSc2ccc(C(=O)N3CCCC(C(=O)N4CCN(c5ccc(F)cc5)CC4)C3)cc2N1 (configuration not stated),·,1.6,-0.1,4.1,-3.1,2.0,·,·
O=c1oc(Nc2ccccc2Cl)nc2ccccc12,7.7,-13.9,0.6,-2.7,-0.2,-19.8,·,·
O=S1(=O)CCOC[C@H](Cc2ccccc2)N1Cc1cccc(Cl)c1,13.2,2.1,-0.2,-5.3,4.2,1.8,·,·
O=C(NC1CCCCN(Cc2cccc(Cl)c2)C1=O)c1cccc(C(F)(F)F)c1 (configuration not stated),·,0.1,0.2,-0.7,-4.2,-2.6,·,·
COc1cc(SC)ccc1C(=O)NCC1CCCO1 (configuration not stated),-15.4,-3.9,-0.5,2.6,6.5,1.2,·,·
Cc1oc2cc(O)cc(O)c2c(=O)c1-c1ccc2c(c1)OCCCO2,1.5,-0.4,-0.3,3.7,10.1,-1.0,·,·
CS(=O)(=O)N1CCN(c2ccccc2[N+](=O)[O-])CC1,5.7,14.6*,0.2,-13.6,-1.4,5.7,-3.5,-1.3
CCOC(=O)[C@]12CCCCC/C=C\1N(Cc1ccc(OC)cc1)C(=O)[C@H]2CC(=O)NCCC(C)C,·,1.0,0.3,3.7,6.0,1.9,·,·
CC(C)N1CCCCC(NC(=O)c2ccc(Cl)cc2Cl)C1=O (configuration not stated),·,3.5,0.2,0.0,-3.0,3.5,·,·
O=C(CCc1ccccc1)N[C@H]1[C@@H](OC(=O)c2cnccn2)CCC[C@@]12C(=O)N(Cc1ccccc1)c1ccccc12,·,12.4*,0.9,-9.9,7.1,2.6,14.2*,8.2
COc1cc(NS(=O)(=O)c2ccc(NC(=S)NC(C)=O)cc2)nc(OC)n1,-1.0,16.0*,0.1,-0.9,-6.2,13.8*,-5.2,0.2
CCCNC(=O)c1ccc2c(c1)nc(C)n2-c1cccc(C)c1,4.3,12.6*,-0.3,-2.1,3.8,3.9,4.0,-0.9
Cc1ccc(/C=N/n2c(-c3ccco3)n[nH]c2=S)s1,1.2,10.7*,-0.5,-2.7,5.2,0.5,-12.4,-8.7
O=C(CCc1ccccc1)Oc1ccccc1[N+](=O)[O-],·,12.9*,0.2,7.2,-3.5,8.9,-7.8,0.4
Cc1[nH][nH]c(=O)c1C=NCc1cccnc1,-3.9,11.0*,0.5,-0.9,-5.1,7.2,0.7,3.4
COC/C=C/C1=CC2=CC(=O)C(C)(OC(=O)c3cnc4ccccc4n3)C(=O)C2=CN1c1ccc(OC)cc1 (configuration not stated),21.2,-19.2,-1.0,7.3,3.2,-27.6,·,·
O=C(CCNc1cc(Cl)cc(Cl)c1)c1cccs1,1.1,13.5*,-0.3,-2.3,-9.4,4.9,10.6*,4.4
SMILES,NRP1-CendR mod,PLC-gamma1 inh,proKLK7 act,DDE Tn7 FP inh,Tn6 DDE FP,PLCb3 inh,PLCgamma1 ctr,PLCbeta3 conf
COc1ccc(C(=O)C2CCCN(C(=O)CSC)C2)cc1OC (configuration not stated),5.2,14.0*,0.2,-2.5,1.7,7.8,-2.7,-0.2
COc1ccc(CNCC(O)COc2ccc(C(C)(C)c3ccccc3)cc2)cc1 (configuration not stated),4.0,10.9*,0.0,-2.3,-1.8,-0.8,-2.4,-2.8
CCCCCCCCCCOC(=O)Cn1c(COc2ccc(Cl)cc2)[n+](C)c2ccccc21,20.0*,12.6*,-0.8,-2.2,-3.8,-2.5,7.2,2.4
CCN(CC)C1CCN(C(=O)c2cc(COc3ccccc3SC)on2)C1 (configuration not stated),0.7,10.0*,0.2,-0.7,-2.8,-8.8,-6.0,-4.2
C[C@H](O)[C@@H]1CN2CCc3ccc(-c4ccc5c(c4)OCO5)cc3[C@@H]2C[C@@H]1N(C)C(=O)c1ccco1,·,-1.2,0.0,0.3,-6.3,-0.4,·,·
COc1ccc(S[C@]2(C(=O)N3CCCC3)CC(=O)N(c3ccccc3OC)[C@@H]2c2ccc(OC)cc2)cc1,·,3.5,0.0,2.1,3.9,2.1,·,·
CCN(CC)c1ccc(C=NNC(=O)Cc2cc(=O)[nH][nH]2)c(O)c1,·,-40.8,-5.5,-11.0,6.2,-59.4,·,·
O=C(Nc1ccc(Cl)c(Cl)c1)c1ccccc1,22.1,-2.1,0.5,-4.9,2.2,2.1,·,·
CC(OC(=O)c1ccc2c(c1)OCO2)C(=O)NC1CCCCC1 (configuration not stated),-14.0,11.4*,-0.1,3.4,-1.1,1.8,-6.7,-1.6
O=C(CCS(=O)(=O)c1ccccc1)N1CCCc2ccccc21,14.1,-0.4,-0.1,1.7,-0.6,-7.7,·,·
CC(C)NC(=S)N/N=C/c1cccs1,-7.5,11.0*,0.9,-9.3,-6.0,6.0,2.7,1.5
CC(=O)Nc1cccc(C(=O)OC(C)C(=O)NCc2ccc3c(c2)OCO3)c1 (configuration not stated),-2.4,9.9*,-0.2,8.0,0.1,-8.1,4.4,5.9
CN1C(=O)c2cc(NC(=O)Nc3ccccc3)ccc2OC[C@H]2O[C@@H](CC(=O)NC3CCC3)CC[C@@H]21,·,8.2,0.3,-3.9,-3.9,1.9,·,·
